Active and inactive are the calls of the source. No cut-off for these calls is given here.
Legend:
Plasmodium chabaudi [1] = assay: Antimalarial activity against nonlethal Plasmodium chabaudi chabaudi AS infected in C57BL/6 mouse assessed as inhibition of parasitemia at 7.5 mg/kg/day, ip administered 1 hr post-infection and measured on day 6 post-infection; type: functional; conditions: route intraperitoneal
Method in brief: (§1)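 C57BL/6 mice (7-10 per group, aged 7-10 weeks, 20 ± 3 g) infected i.p. with 106 IE of P. c. chabaudi AS; given daily i.p. doses of 0.75 to 7.5 mg/kg/day for 11 consecutive days (days 0-10), first dose 1 h p.i. Parasitemia counted daily in Giemsa-stained smears (≥1,000 erythrocytes) until day 12; inhibition relative to untreated mice.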

Plasmodium chabaudi [2] = assay: Antimalarial activity against lethal Plasmodium chabaudi chabaudi AJ infected in C57BL/6 mouse assessed as mouse survival rate at 7.5 mg/kg/day, ip administered 1 hr post-infection and measured on day 14 post-infection; type: functional; conditions: route intraperitoneal
Method in brief: (§2)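 C57BL/6 mice, groups of 10, aged 7-10 weeks, 20 ± 3 g, infected i.p. with 106 IE of lethal P. c. chabaudi AJ; 7.5 mg/kg/day given i.p. for 11 consecutive days (days 0-10 p.i.), first dose 1 h p.i.; survival followed daily versus untreated mice; Log-Rank test.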

Plasmodium chabaudi [3] = assay: Antimalarial activity against lethal Plasmodium chabaudi chabaudi AJ infected in C57BL/6 mouse assessed as mouse survival rate at 7.5 mg/kg/day, ip administered 1 hr post-infection and measured on day 16 post-infection; type: functional; conditions: route intraperitoneal; method in brief: as §2
Plasmodium chabaudi [4] = assay: Antimalarial activity against nonlethal Plasmodium chabaudi chabaudi AS infected in C57BL/6 mouse assessed as inhibition of parasitemia at 7.5 mg/kg/day, ip administered 1 hr post-infection and measured on day 7 post-infection; type: functional; conditions: route intraperitoneal; method in brief: as §1
Plasmodium chabaudi [5] = assay: Antimalarial activity against nonlethal Plasmodium chabaudi chabaudi AS infected in C57BL/6 mouse assessed as inhibition of parasitemia at 0.75 mg/kg/day, ip administered 1 hr post-infection and measured on day 8 post-infection; type: functional; conditions: route intraperitoneal; method in brief: as §1
Plasmodium chabaudi [6] = assay: Antimalarial activity against lethal Plasmodium chabaudi chabaudi AJ infected in C57BL/6 mouse assessed as mouse survival rate at 7.5 mg/kg/day, ip administered 1 hr post-infection and measured on day 9 post-infection; type: functional; conditions: route intraperitoneal; method in brief: as §2
Plasmodium chabaudi [7] = assay: Antimalarial activity against nonlethal Plasmodium chabaudi chabaudi AS infected in C57BL/6 mouse assessed as inhibition of parasitemia at 0.75 mg/kg/day, ip administered 1 hr post-infection and measured on day 5 post-infection; type: functional; conditions: route intraperitoneal; method in brief: as §1
Plasmodium chabaudi [8] = assay: Antimalarial activity against nonlethal Plasmodium chabaudi chabaudi AS infected in C57BL/6 mouse assessed as inhibition of parasitemia at 0.075 mg/kg/day, ip administered 1 hr post-infection and measured on day 6 post-infection; type: functional, organism-based
Method in brief: (§3)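 C57BL/6 mice (7-10 per group, 7-10 weeks old, 20 ± 3 g) were infected i.p. with 10^6 P. chabaudi chabaudi AS infected erythrocytes. Violacein was given i.p. daily for 11 days (days 0-10), starting 1 h post-infection. Parasitemia was counted daily on Giemsa-stained smears (≥1,000 erythrocytes) and inhibition was calculated against untreated infected mice.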

Plasmodium chabaudi [9] = assay: Antimalarial activity against nonlethal Plasmodium chabaudi chabaudi AS infected in C57BL/6 mouse assessed as inhibition of parasitemia at 0.075 mg/kg/day, ip administered 1 hr post-infection and measured on day 7 post-infection; type: functional, organism-based; method in brief: as §3
Plasmodium chabaudi [10] = assay: Antimalarial activity against nonlethal Plasmodium chabaudi chabaudi AS infected in C57BL/6 mouse assessed as inhibition of parasitemia at 7.5 mg/kg/day, ip administered 1 hr post-infection and measured on day 8 post-infection; type: functional; conditions: route intraperitoneal; method in brief: as §1
Plasmodium chabaudi [11] = assay: Antimalarial activity against nonlethal Plasmodium chabaudi chabaudi AS infected in C57BL/6 mouse assessed as inhibition of parasitemia at 0.75 mg/kg/day, ip administered 1 hr post-infection and measured on day 7 post-infection; type: functional; conditions: route intraperitoneal; method in brief: as §1
Plasmodium chabaudi [12] = assay: Antimalarial activity against nonlethal Plasmodium chabaudi chabaudi AS infected in C57BL/6 mouse assessed inhibition of parasitemia at 7.5 mg/kg/day, ip for 10 days followed by compound withdrawal and measured on day 16 post-infection; type: functional; conditions: route intraperitoneal
Method in brief: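 Mice infected i.p. with 106 P. c. chabaudi AS IE; 7.5 mg/kg/day given i.p. for 11 days (0-10 p.i.) from 1 h p.i., then withdrawn. Parasitemia followed in Giemsa-stained smears until day 22 p.i. versus untreated mice; Mann-Whitney U test.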

Plasmodium falciparum [13] = assay: Antimalarial activity against Plasmodium falciparum mature blood forms (24 to 48 hrs ring stage) infected in erythrocytes after 24 hrs by [3H]hypoxanthine incorporation assay; type: functional, organism-based; conditions: in the assay text read “trophozoites and schizonts stage” for “ring stage”
Method in brief: (§4)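 Synchronized (±6 h) P. falciparum 3D7 blood stages were prepared by repeated 5% sorbitol treatment. Rings (0-24 h) or trophozoites/schizonts (24-48 h) were used at 1% parasitemia and 2% final hematocrit, exposed to violacein for 24 h, and growth was read by [3H]-hypoxanthine incorporation. Inhibition % = [1 − (CPM treated − CPM uninfected RBC)/(CPM untreated − CPM uninfected RBC)] × 100. Runs were in triplicate.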

Plasmodium chabaudi [14] = assay: Antimalarial activity against nonlethal Plasmodium chabaudi chabaudi AS infected in C57BL/6 mouse assessed as inhibition of parasitemia at 3.75 mg/kg/day, ip administered 1 hr post-infection and measured on day 8 post-infection; type: functional; conditions: route intraperitoneal; method in brief: as §1
Plasmodium falciparum [15] = assay: Antimalarial activity against chloroquine-sensitive Plasmodium falciparum 3D7 infected in erythrocytes after 48 hrs by [3H]hypoxanthine incorporation assay; type: functional, organism-based
Method in brief: (§5)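 Erythrocytes infected with P. falciparum at 1% parasitemia, 2% final hematocrit; growth read by [3H]-hypoxanthine incorporation after 48 h at 37°C. Inhibition % = [1 – (CPM treated IE – CPM NE)/(CPM untreated IE – CPM NE)] x 100, untreated IE as 100% growth. Triplicates, at least three times with different batches and cells; concentrations from 0.06 µM upward; IC50 from dose-response.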

[16] = Toxicity in erythrocytes assessed as red blood cell density at 14 uM after 48 hrs; type: cell-based; conditions: erythrocyte
Method in brief: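 Uninfected erythrocytes were cultured 48 h at 37°C with a range of violacein concentrations. Cells were counted in a Neubauer chamber. RBC density was expressed as % of the drug-free control: (RBC/mL with violacein ÷ RBC/mL without) × 100. Results are means of triplicates ± SD, with Mann-Whitney U test for significance.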

Plasmodium chabaudi [17] = assay: Antimalarial activity against nonlethal Plasmodium chabaudi chabaudi AS infected in C57BL/6 mouse assessed as inhibition of parasitemia at 3.75 mg/kg/day, ip administered 1 hr post-infection and measured on day 7 post-infection; type: functional; conditions: route intraperitoneal; method in brief: as §1
Plasmodium falciparum [18] = assay: Antimalarial activity against Plasmodium falciparum young blood forms (0 to 24 hrs ring stage) infected in erythrocytes after 24 hrs by [3H]hypoxanthine incorporation assay; type: functional, organism-based; method in brief: as §4
Plasmodium chabaudi [19] = assay: Antimalarial activity against nonlethal Plasmodium chabaudi chabaudi AS infected in C57BL/6 mouse assessed as inhibition of parasitemia at 0.075 mg/kg/day, ip administered 1 hr post-infection and measured on day 5 post-infection; type: functional, organism-based; method in brief: as §3
Plasmodium chabaudi [20] = assay: Antimalarial activity against nonlethal Plasmodium chabaudi chabaudi AS infected in C57BL/6 mouse assessed as inhibition of parasitemia at 3.75 mg/kg/day, ip administered 1 hr post-infection and measured on day 5 post-infection; type: functional; conditions: route intraperitoneal; method in brief: as §1
Plasmodium chabaudi [21] = assay: Antimalarial activity against nonlethal Plasmodium chabaudi chabaudi AS infected in C57BL/6 mouse assessed as inhibition of parasitemia at 7.5 mg/kg/day, ip administered 5 days post-infection and measured on day 7 post-infection; type: functional; conditions: route intraperitoneal
Method in brief: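 Mice infected i.p. with 106 P. c. chabaudi AS IE; 7.5 mg/kg/day given i.p. daily from day 5 p.i. (16% parasitemia) to day 10 (6 days). Parasitemia counted daily in Giemsa-stained smears (≥1,000 erythrocytes) versus untreated mice; Mann-Whitney U test.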

Plasmodium chabaudi [22] = assay: Antimalarial activity against nonlethal Plasmodium chabaudi chabaudi AS infected in C57BL/6 mouse assessed as inhibition of parasitemia at 0.075 mg/kg/day, ip administered 1 hr post-infection and measured on day 8 post-infection; type: functional; conditions: route intraperitoneal
Plasmodium chabaudi [23] = assay: Antimalarial activity against nonlethal Plasmodium chabaudi chabaudi AS infected in C57BL/6 mouse assessed as inhibition of parasitemia at 3.75 mg/kg/day, ip administered 1 hr post-infection and measured on day 6 post-infection; type: functional; conditions: route intraperitoneal; method in brief: as §1
Plasmodium falciparum [24] = assay: Antimalarial activity against chloroquine-resistant Plasmodium falciparum S20 infected in erythrocytes after 48 hrs by [3H]hypoxanthine incorporation assay; type: functional, organism-based; method in brief: as §5
Plasmodium chabaudi [25] = assay: Antimalarial activity against nonlethal Plasmodium chabaudi chabaudi AS infected in C57BL/6 mouse assessed as inhibition of parasitemia at 7.5 mg/kg/day, ip administered 1 hr post-infection and measured on day 5 post-infection; type: functional; conditions: route intraperitoneal; method in brief: as §1
Plasmodium chabaudi [26] = assay: Antimalarial activity against nonlethal Plasmodium chabaudi chabaudi AS infected in C57BL/6 mouse assessed as inhibition of parasitemia at 0.75 mg/kg/day, ip administered 1 hr post-infection and measured on day 6 post-infection; type: functional; conditions: route intraperitoneal; method in brief: as §1

O=C1NC(c2c[nH]c3ccc(O)cc23)=C/C1=C1\C(=O)Nc2ccccc21 [VIOLACEIN]
inhibition in vivo at 7.5 mg/kg/day (Plasmodium chabaudi [1]): 75.4% | survival at 7.5 mg/kg/day (Plasmodium chabaudi [2]): 14% | survival at 7.5 mg/kg/day (Plasmodium chabaudi [3]): 80% | inhibition in vivo at 7.5 mg/kg/day (Plasmodium chabaudi [4]): 86.9% | inhibition in vivo at 0.75 mg/kg/day (Plasmodium chabaudi [5]): 48.9% | survival at 7.5 mg/kg/day (Plasmodium chabaudi [6]): 10% | inhibition in vivo at 0.75 mg/kg/day (Plasmodium chabaudi [7]): 3.58% | inhibition (Plasmodium chabaudi [8]): inactive | inhibition (Plasmodium chabaudi [9]): inactive | inhibition in vivo at 7.5 mg/kg/day (Plasmodium chabaudi [10]): 84.7% | inhibition in vivo at 0.75 mg/kg/day (Plasmodium chabaudi [11]): 39.2% | inhibition in vivo at 7.5 mg/kg/day (Plasmodium chabaudi [12]): 59% | inhibition (Plasmodium falciparum [13]): Active | inhibition in vivo at 3.75 mg/kg/day (Plasmodium chabaudi [14]): 75.7% | IC50 (Plasmodium falciparum [15]): 850 nM | Activity [16]: Toxic | inhibition in vivo at 3.75 mg/kg/day (Plasmodium chabaudi [17]): 82.1% | inhibition (Plasmodium falciparum [18]): Active | inhibition (Plasmodium chabaudi [19]): inactive | inhibition in vivo at 3.75 mg/kg/day (Plasmodium chabaudi [20]): 33.2% | inhibition in vivo at 7.5 mg/kg/day (Plasmodium chabaudi [21]): 50.1% | inhibition in vivo at 0.075 mg/kg/day (Plasmodium chabaudi [22]): 12% | inhibition in vivo at 3.75 mg/kg/day (Plasmodium chabaudi [23]): 64.9% | IC50 (Plasmodium falciparum [24]): 630 nM | inhibition in vivo at 7.5 mg/kg/day (Plasmodium chabaudi [25]): 56.5% | inhibition in vivo at 0.75 mg/kg/day (Plasmodium chabaudi [26]): 20.4%
